{"source": "ChEMBL document CHEMBL4689842", "about": "“EUbOPEN Chemogenomics Library wave 1” (2021)", "test_system": "U2OS", "experiment": "Multiplex assay against U2OS", "type": "toxicity, cell-based", "conditions": "human", "summary_of_the_method": "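At seeding, live cells were stained with Hoechst33342, BioTracker Green Microtubule Cytoskeleton Dye, MitoTracker Red and Annexin V Alexa Fluor 680. After compound addition they were imaged on a CQ1 microscope at 37°C and 5% CO2, and CellPathfinder machine-learning gating sorted them into Hoechst high-intensity objects or normal cells, with normal cells further split into healthy, pyknosed or fragmented nuclei and pyknosed cells into mitotic or apoptotic. Tubulin, mitochondrial-mass and membrane-permeability phenotypes are given as per cents of cells with healthy nuclei.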", "key": {"[1]": {"conditions": "12 h, 1 µM, compound concentration 1 uM, replicate 1"}, "[2]": {"conditions": "12 h, 1 µM, compound concentration 1 uM, replicate 2"}, "[3]": {"conditions": "12 h, 10 µM, compound concentration 10 uM, replicate 1"}, "[4]": {"conditions": "12 h, 10 µM, compound concentration 10 uM, replicate 2"}, "[5]": {"conditions": "24 h, 1 µM, compound concentration 1 uM, replicate 1"}, "[6]": {"conditions": "24 h, 1 µM, compound concentration 1 uM, replicate 2"}, "[7]": {"conditions": "24 h, 10 µM, compound concentration 10 uM, replicate 1"}, "[8]": {"conditions": "24 h, 10 µM, compound concentration 10 uM, replicate 2"}}}
{"smiles": "CCc1cccc(CC)c1NC(=O)c1nn(C)c2c1CCc1cnc(Nc3ccc(N4CCN(C)CC4)cc3OC)nc1-2", "values": [{"measurement": "Population Apoptotic (%)", "setting": "[1]", "value": 70, "unit": "%"}, {"measurement": "Population Fragmented Nuclei (%)", "setting": "[1]", "value": 38, "unit": "%"}, {"measurement": "Population Healthy Nuclei (%)", "setting": "[1]", "value": 7, "unit": "%"}, {"measurement": "Population Hoechst High Intensity Objects (%)", "setting": "[1]", "value": 8, "unit": "%"}, {"measurement": "Population Membrane Permeable-Phenotype (%)", "setting": "[1]", "value": 100, "unit": "%"}, {"measurement": "Population Mitochondria Different-Phenotype (%)", "setting": "[1]", "value": 75, "unit": "%"}, {"measurement": "Population Mitotic Cells (%)", "setting": "[1]", "value": 29, "unit": "%"}, {"measurement": "Population Normal (%)", "setting": "[1]", "value": 91, "unit": "%"}, {"measurement": "Population Pyknosed Nuclei (%)", "setting": "[1]", "value": 53, "unit": "%"}, {"measurement": "Population Tubulin-Different-Phenotype (%)", "setting": "[1]", "value": 100, "unit": "%"}, {"measurement": "Total Cell Count", "setting": "[1]", "value": 159}, {"measurement": "Population Apoptotic (%)", "setting": "[2]", "value": 68, "unit": "%"}, {"measurement": "Population Fragmented Nuclei (%)", "setting": "[2]", "value": 18, "unit": "%"}, {"measurement": "Population Healthy Nuclei (%)", "setting": "[2]", "value": 12, "unit": "%"}, {"measurement": "Population Hoechst High Intensity Objects (%)", "setting": "[2]", "value": 14, "unit": "%"}, {"measurement": "Population Membrane Permeable-Phenotype (%)", "setting": "[2]", "value": 77, "unit": "%"}, {"measurement": "Population Mitochondria Different-Phenotype (%)", "setting": "[2]", "value": 100, "unit": "%"}, {"measurement": "Population Mitotic Cells (%)", "setting": "[2]", "value": 31, "unit": "%"}, {"measurement": "Population Normal (%)", "setting": "[2]", "value": 85, "unit": "%"}, {"measurement": "Population Pyknosed Nuclei (%)", "setting": "[2]", "value": 68, "unit": "%"}, {"measurement": "Total Cell Count", "setting": "[2]", "value": 87}, {"measurement": "Population Apoptotic (%)", "setting": "[3]", "value": 26, "unit": "%"}, {"measurement": "Population Fragmented Nuclei (%)", "setting": "[3]", "value": 5, "unit": "%"}, {"measurement": "Population Healthy Nuclei (%)", "setting": "[3]", "value": 80, "unit": "%"}, {"measurement": "Population Hoechst High Intensity Objects (%)", "setting": "[3]", "value": 2, "unit": "%"}, {"measurement": "Population Membrane Permeable-Phenotype (%)", "setting": "[3]", "value": 35, "unit": "%"}, {"measurement": "Population Mitochondria Different-Phenotype (%)", "setting": "[3]", "value": 54, "unit": "%"}, {"measurement": "Population Mitotic Cells (%)", "setting": "[3]", "value": 73, "unit": "%"}, {"measurement": "Population Normal (%)", "setting": "[3]", "value": 97, "unit": "%"}, {"measurement": "Population Pyknosed Nuclei (%)", "setting": "[3]", "value": 14, "unit": "%"}, {"measurement": "Population Tubulin-Different-Phenotype (%)", "setting": "[3]", "value": 95, "unit": "%"}, {"measurement": "Total Cell Count", "setting": "[3]", "value": 143}, {"measurement": "Population Apoptotic (%)", "setting": "[4]", "value": 50, "unit": "%"}, {"measurement": "Population Fragmented Nuclei (%)", "setting": "[4]", "value": 8, "unit": "%"}, {"measurement": "Population Healthy Nuclei (%)", "setting": "[4]", "value": 83, "unit": "%"}, {"measurement": "Population Hoechst High Intensity Objects (%)", "setting": "[4]", "value": 18, "unit": "%"}, {"measurement": "Population Membrane Permeable-Phenotype (%)", "setting": "[4]", "value": 22, "unit": "%"}, {"measurement": "Population Mitochondria Different-Phenotype (%)", "setting": "[4]", "value": 69, "unit": "%"}, {"measurement": "Population Mitotic Cells (%)", "setting": "[4]", "value": 50, "unit": "%"}, {"measurement": "Population Normal (%)", "setting": "[4]", "value": 81, "unit": "%"}, {"measurement": "Population Pyknosed Nuclei (%)", "setting": "[4]", "value": 8, "unit": "%"}, {"measurement": "Population Tubulin-Different-Phenotype (%)", "setting": "[4]", "value": 93, "unit": "%"}, {"measurement": "Total Cell Count", "setting": "[4]", "value": 127}, {"measurement": "Population Apoptotic (%)", "setting": "[5]", "value": 94, "unit": "%"}, {"measurement": "Population Fragmented Nuclei (%)", "setting": "[5]", "value": 30, "unit": "%"}, {"measurement": "Population Healthy Nuclei (%)", "setting": "[5]", "value": 9, "unit": "%"}, {"measurement": "Population Hoechst High Intensity Objects (%)", "setting": "[5]", "value": 20, "unit": "%"}, {"measurement": "Population Membrane Permeable-Phenotype (%)", "setting": "[5]", "value": 100, "unit": "%"}, {"measurement": "Population Mitochondria Different-Phenotype (%)", "setting": "[5]", "value": 100, "unit": "%"}, {"measurement": "Population Mitotic Cells (%)", "setting": "[5]", "value": 5, "unit": "%"}, {"measurement": "Population Normal (%)", "setting": "[5]", "value": 80, "unit": "%"}, {"measurement": "Population Pyknosed Nuclei (%)", "setting": "[5]", "value": 59, "unit": "%"}, {"measurement": "Population Tubulin-Different-Phenotype (%)", "setting": "[5]", "value": 100, "unit": "%"}, {"measurement": "Total Cell Count", "setting": "[5]", "value": 169}, {"measurement": "Population Apoptotic (%)", "setting": "[6]", "value": 92, "unit": "%"}, {"measurement": "Population Fragmented Nuclei (%)", "setting": "[6]", "value": 18, "unit": "%"}, {"measurement": "Population Healthy Nuclei (%)", "setting": "[6]", "value": 17, "unit": "%"}, {"measurement": "Population Mitotic Cells (%)", "setting": "[6]", "value": 7, "unit": "%"}, {"measurement": "Population Pyknosed Nuclei (%)", "setting": "[6]", "value": 64, "unit": "%"}, {"measurement": "Total Cell Count", "setting": "[6]", "value": 84}, {"measurement": "Population Apoptotic (%)", "setting": "[7]", "value": 53, "unit": "%"}, {"measurement": "Population Fragmented Nuclei (%)", "setting": "[7]", "value": 10, "unit": "%"}, {"measurement": "Population Healthy Nuclei (%)", "setting": "[7]", "value": 71, "unit": "%"}, {"measurement": "Population Hoechst High Intensity Objects (%)", "setting": "[7]", "value": 1, "unit": "%"}, {"measurement": "Population Membrane Permeable-Phenotype (%)", "setting": "[7]", "value": 22, "unit": "%"}, {"measurement": "Population Mitochondria Different-Phenotype (%)", "setting": "[7]", "value": 73, "unit": "%"}, {"measurement": "Population Mitotic Cells (%)", "setting": "[7]", "value": 46, "unit": "%"}, {"measurement": "Population Normal (%)", "setting": "[7]", "value": 98, "unit": "%"}, {"measurement": "Population Pyknosed Nuclei (%)", "setting": "[7]", "value": 18, "unit": "%"}, {"measurement": "Population Tubulin-Different-Phenotype (%)", "setting": "[7]", "value": 92, "unit": "%"}, {"measurement": "Total Cell Count", "setting": "[7]", "value": 196}, {"measurement": "Population Apoptotic (%)", "setting": "[8]", "value": 41, "unit": "%"}, {"measurement": "Population Fragmented Nuclei (%)", "setting": "[8]", "value": 14, "unit": "%"}, {"measurement": "Population Healthy Nuclei (%)", "setting": "[8]", "value": 69, "unit": "%"}, {"measurement": "Population Hoechst High Intensity Objects (%)", "setting": "[8]", "value": 10, "unit": "%"}, {"measurement": "Population Membrane Permeable-Phenotype (%)", "setting": "[8]", "value": 21, "unit": "%"}, {"measurement": "Population Mitochondria Different-Phenotype (%)", "setting": "[8]", "value": 75, "unit": "%"}, {"measurement": "Population Mitotic Cells (%)", "setting": "[8]", "value": 58, "unit": "%"}, {"measurement": "Population Normal (%)", "setting": "[8]", "value": 89, "unit": "%"}, {"measurement": "Population Pyknosed Nuclei (%)", "setting": "[8]", "value": 16, "unit": "%"}, {"measurement": "Population Tubulin-Different-Phenotype (%)", "setting": "[8]", "value": 94, "unit": "%"}, {"measurement": "Total Cell Count", "setting": "[8]", "value": 163}]}
